From ChEMBL document CHEMBL4513216, “Probing the Open Global Health Chemical Diversity Library for Multistage-Active Starting Points for Next-Generation Antimalarials” (ACS Infect Dis, 2020) come the findings set out here.

A short description of the data set: Toxicity liver stage against HepG2, at 10uM. The note with it: human, HepG2-A16-CD81EGFP cells; read-out: INHIBITION
The format is cell-based. On the set-up: test concentration 10 uM, cell line HepG2-A16-CD81EGFP. The essentials:
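Uninfected HepG2-A16-CD81EGFP cells, 3 × 10^3 per well, 1536-well, plated on prespotted compound at 10 μM final, parasite-free screening media added to match infected plates; puromycin 10 μM positive, DMSO 0.5% negative; run in parallel with 48 h PbLuc assay at 37 °C, 5% CO2; viability by CellTiter-Glo luminescence, normalized to controls.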
As for `CCNC(=O)NC[C@H]1C[C@@H]2CCN1C[C@@H]2c1cc(-c2cccs2)nn1C`, the cytotoxicity at 10 µM was -5.72%. `Cc1n[nH]c2c1C(c1ccc(O)cc1)SCC(=O)N2` (stereo not given): the cytotoxicity at 10 µM was 10.6%. For the compound `CN1CCN(C(=O)[C@H]2CC[C@@H]3[C@@H](CCN3Cc3nccs3)O2)CC1`, the cytotoxicity at 10 µM was found to be 5.41%. In the case of `CN1CCCC(CNC(=O)N(C)Cc2ccc(Cl)c(F)c2)C1` (stereo not given), the cytotoxicity at 10 µM amounted to 1.36%.

Turning to `O=C(CN1CCc2cncnc2C1)NC1CCCCNC1=O` (stereo not given), the cytotoxicity at 10 µM was found to be 7.36%. As to `O=C(NCC1(O)CCC1)c1c(O)cc(Cl)cc1Cl`, the cytotoxicity at 10 µM stood at 0.924%.

For `CC1CCCCN1C(=O)COc1nc(Cc2ccc(F)cc2)no1` (stereo not given), the cytotoxicity at 10 µM amounted to 1.43%. For the compound `COc1ncnc(N)c1CNCc1ccccc1-n1cccn1`, the cytotoxicity at 10 µM is -24.4%.

On to `O=C(NCC[S+]([O-])c1ccccc1)c1ccc2[nH]c(=O)[nH]c2c1` (stereo not given), for which the cytotoxicity at 10 µM was determined as 3.18%. Take `CCc1c(C(=O)Nc2ccc(F)c(C(=O)NC)c2)cnn1CC(C)C`: the cytotoxicity at 10 µM was found to be 14.7%. With `CN(C)c1ncccc1NC(=O)COC1CCCC1`, the cytotoxicity at 10 µM was found to be 0.189%. For `CCOc1ccccc1C(N)CC(C)C` (stereo not given), the cytotoxicity at 10 µM is -0.857%. For the compound `Cc1cc(CNCC2CNc3ccnn3C2)no1` (stereo not given), the cytotoxicity at 10 µM is -6.06%. Turning to `NC(=O)C1CCCN1Cc1nccn1CC(F)(F)F` (stereo not given), the cytotoxicity at 10 µM was 12.2%. Take `Fc1cccc(C2CCCN2Cc2nnnn2C2CC2)c1` (stereo not given): the cytotoxicity at 10 µM was found to be 2.8%. Consider `c1cc(-c2noc(CN3CCc4c(ncn4C4CC4)C3)n2)cs1`, for which the cytotoxicity at 10 µM was determined as 4.71%.

Regarding `Cc1nc(C(C)(C)C)sc1C(=O)NCCn1ccnc1`, the cytotoxicity at 10 µM was -0.586%. As for `CC(C(=O)N1CCCCCC1)N1CCN(c2nccs2)CC1` (stereo not given), the cytotoxicity at 10 µM was 11.7%.

In the case of `CC(=O)N1CCCN(C(=O)NCCCN(C)S(C)(=O)=O)CC1`, the cytotoxicity at 10 µM is -2.44%. Take `CCN1Cc2c(C(=O)NC(C)C)ncn2-c2ccccc2S1(=O)=O`: the cytotoxicity at 10 µM is -83.9%. Take `Cc1ccc(CN2CC[C@@H](NC(=O)c3cccnc3)[C@H](O)C2)o1`: the cytotoxicity at 10 µM is 2.52%.

Consider `CCCc1cc(C(=O)NC(COC)c2ccnn2C)no1` (stereo not given), for which the cytotoxicity at 10 µM was -6.14%. With `CCc1nc2ccccc2n1C(CC)C(=O)N(C)Cc1noc(C)n1` (stereo not given), the cytotoxicity at 10 µM turned out to be 2.23%.

Consider `COc1ccc(Cl)cc1C(C(=O)O)N1CCSCC1` (stereo not given), for which the cytotoxicity at 10 µM is -10.8%.

Turning to `O=S(=O)(NCc1ccccc1)N1CCN(c2ncccn2)CC1`, the cytotoxicity at 10 µM came to 4.7%. On to `CCC(CO)(CO)NC(=O)C1CCC(=O)N(CCc2ccccc2)C1` (stereo not given), for which the cytotoxicity at 10 µM was -2.78%. Turning to `Cc1cc(C)nc(NC2CCCN(CCCc3ccccc3)C2)n1` (stereo not given), the cytotoxicity at 10 µM amounted to 2.49%. The same measure for `CCc1nccn1-c1cncc(C2CCCN2Cc2ccc(F)cc2)n1` (stereo not given): -1.44%.

For the compound `COc1c(C2CCCN2C(=O)c2csc(C(C)C)n2)c(C)nn1C` (stereo not given), the cytotoxicity at 10 µM was -8.26%. In the case of `Cc1nnc2n1CCN(C(C(=O)NC1CC1)c1ccccc1)C2` (stereo not given) it was -2.94%; in that of `Cc1cc(C2CCCN2C(=O)c2cc3c(s2)CCC3)on1` (stereo not given), -13.4%; in that of `Cc1cc(C(C)NC(=O)N2CCC(n3cncn3)CC2)c(C)s1` (stereo not given), -15.9%. For the compound `CCc1nc(CN2CCCN(C(=O)C(C)n3ccnc3)CC2)cs1` (stereo not given), the cytotoxicity at 10 µM is -13.8%. In the case of `CCc1nc(CN(C)C2CCN(CCc3ccccn3)C2)no1` (stereo not given) it was -0.168%; in that of `CC(Cc1c(F)cccc1F)NC(=O)Nc1cnn(CC(N)=O)c1` (stereo not given), -2.96%. For the compound `CNC(=O)[C@@H](c1ccccc1)N1CCC[C@H]1C(=O)NC1CCCCC1`, the cytotoxicity at 10 µM is 2.35%. For the compound `Cc1occc1C(=O)N1CCC2(CC1)CC(OCc1ccccn1)CO2` (stereo not given), the cytotoxicity at 10 µM was -71.7%.

In the case of `O=C(NC1CC1)N1CCC2(CC1)C(=O)NCCN2Cc1ccccc1`, the cytotoxicity at 10 µM is -0.685%.

In the case of `COc1cc(CNCCc2nc(C)cs2)cc2c1OCCO2`, the cytotoxicity at 10 µM was -2.4%. For the compound `Cc1nc(CN2CC[C@@H]3O[C@@H](C(=O)N4CCOCC4)C[C@@H]32)cs1`, the cytotoxicity at 10 µM turned out to be 2.08%.
